# Assay results from PubChem BioAssay.
# Activity calls are given as the source filed them.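 The calls were made as follows, unless noted: active = fluorescence slope higher than the sample average by over 3 SD (cut at about -0.22 in these data, passing the limit was not always enough); inactive = the rest.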
# Tests used:
# [1] = inhibitors of TNFa-induced NFkB p65 translocation, primary screen, imaging, HUVEC, MLSMR starter and 10KST1 sets (AID 438;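 active = inhibition above 20% together with a positive visual image hit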;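 also: compound added about 3h40 before a 20 min TNFalpha stimulation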;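 as to inhibition: signal is the nuclear over cytoplasmic p65 intensity ratio per well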); details: HUVEC TNFa-induced p65 nuclear translocation; cell count: measured here: nuclei count (cytotoxicity indicator), at 2.08 µM; inhibition: at 2 µM, stronger effect = higher value, 0% TNFa-plus-vehicle, 100% no-TNFa wells
# [2] = inhibitors of mutant huntingtin aggregation, primary screen, imaging, exon1htt(103Q)mCFP cells, high-content imaging (AID 483;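 active = visual image review flags a hit and inhibition of aggregation exceeds 20%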;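 also: compound exposure lasted 3 days before fixation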;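 as to nuclei count: percent of the per-plate median nuclei count of sample wells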); details: exon1htt(103Q)mCFP cell line, aggregate imaging, at 2 µM; inhibition of aggregation: stronger effect = higher value; nuclei count: measured here: cell count, toxicity
# [3] = inhibitors of E-selectin induction by TNFa, primary screen, imaging, HUVEC, immunofluorescence, MLSMR starter and 10KST1 sets (AID 487;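 active = visually confirmed hit in the image check and inhibition above 20%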;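 as to inhibition: signal is fraction of cell area covered by stained E-selectin grains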;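 as to nuclei count: 100% = median nuclei count of all wells on the same plate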); details: HUVEC TNFalpha-induced E-selectin immunofluorescence imaging, at 2 µM; inhibition: stronger effect = higher value; nuclei count: measured here: cell number, toxicity
# [4] = biological target: Voltage-gated potassium channel subunit beta-2 (Rattus norvegicus) (UniProt P62483); test: KvBeta enzyme negative modulators, primary screen, biochemical, NADPH fluorescence (AID 622); details: recombinant KvBeta, 4-cyanobenzaldehyde reduction, at 10 µM, stronger effect = higher value;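 also: slope of raw intensity against log time taken from 70 to 1610 s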
# [5] = biological target: Voltage-gated potassium channel subunit beta-2 (Rattus norvegicus) (UniProt P62483); test: KvBeta positive modulators, primary screen, biochemical, NADPH fluorescence (AID 623;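 active = NADPH fluorescence slope more negative than the mean of all samples by about 3 SD, 99.7% confidence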;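 also: fluorescence intensity change per second fitted from 20 to 320 s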); details: Recombinant KvBeta, NADPH fluorescence decrease slope, 10 min; at 10 µM; stronger effect = lower value
# [6] = biological target: Muscarinic acetylcholine receptor M4 (Homo sapiens) (UniProt P08173); test: compounds altering M4/GIRK thallium flux, either direction, primary screen, M4 allosteric agonist project, cell-based, HEK293 M4/GIRK, BTC-AM (AID 625;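 active = fluorescence slope after compound addition differing from the mean of all tested samples at 99.7% confidence, mostly higher but some lower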;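 also: thallium influx through GIRK channels coupled to M4 in HEK293 cells with BTC-AM dye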); details: at 10 µM, actives lie on both sides
# How it was run: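 Material: M4/GIRK1/GIRK2 stable HEK293 cell line. Medium: pH 7.3 thallium assay buffer. Dosing: single compound concentration, 10 µM final. Schedule: 1 h dye loading, 2 min kinetic read. Measured by: kinetic fluorescence with BTC-AM dye. Read-out: post-addition slope, 15–24 s, of baseline-normalized fluorescence. Benchmarks: carbachol and DMSO controls.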
# [7] = inhibitors of Sendai virus-induced IRF3 signaling, primary screen, TLR/RLR signaling modifier project, cell-based, Sendai virus stimulus, luciferase, 10K MLSCN set (AID 602276;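 active = inhibition at or above 50% at 10 µM; inactive = inhibition below 50%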;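 also: firefly luciferase from ISG56 promoter only with Renilla not read in this screen; 0% = Sendai virus plus DMSO and 100% = medium plus DMSO without virus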); details: HEK293 RL24 IRF3 luciferase reporter, at 10 µM, stronger effect = higher value
# [8] = inhibitors of poly I:C-induced TLR3 signaling, primary screen, cell-based, poly I:C stimulus, luciferase, 10K MLSCN set (AID 602277;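 active = inhibition of the reporter signal at or above 50%; inactive = inhibition below 50%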); details: HEK293-TLR3 RL24 IRF3 luciferase reporter, at 10 µM, stronger effect = higher value
# Sequence of Muscarinic acetylcholine receptor M4 (Homo sapiens) (P08173 whole entry, looked up): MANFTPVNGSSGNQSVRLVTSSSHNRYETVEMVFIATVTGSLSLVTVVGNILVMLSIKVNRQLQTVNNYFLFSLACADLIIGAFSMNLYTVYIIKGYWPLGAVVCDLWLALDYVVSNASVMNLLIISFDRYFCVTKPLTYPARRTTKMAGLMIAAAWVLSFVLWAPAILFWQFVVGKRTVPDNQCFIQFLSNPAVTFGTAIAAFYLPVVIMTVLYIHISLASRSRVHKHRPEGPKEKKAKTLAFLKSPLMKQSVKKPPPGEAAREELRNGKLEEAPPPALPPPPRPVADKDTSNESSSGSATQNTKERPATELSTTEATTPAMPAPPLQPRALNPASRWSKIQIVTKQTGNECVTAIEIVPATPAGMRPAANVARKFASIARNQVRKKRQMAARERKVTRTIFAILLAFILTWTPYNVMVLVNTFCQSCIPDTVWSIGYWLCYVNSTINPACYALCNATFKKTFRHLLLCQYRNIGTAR
# Sequence of Voltage-gated potassium channel subunit beta-2 (Rattus norvegicus) (P62483 whole entry, looked up): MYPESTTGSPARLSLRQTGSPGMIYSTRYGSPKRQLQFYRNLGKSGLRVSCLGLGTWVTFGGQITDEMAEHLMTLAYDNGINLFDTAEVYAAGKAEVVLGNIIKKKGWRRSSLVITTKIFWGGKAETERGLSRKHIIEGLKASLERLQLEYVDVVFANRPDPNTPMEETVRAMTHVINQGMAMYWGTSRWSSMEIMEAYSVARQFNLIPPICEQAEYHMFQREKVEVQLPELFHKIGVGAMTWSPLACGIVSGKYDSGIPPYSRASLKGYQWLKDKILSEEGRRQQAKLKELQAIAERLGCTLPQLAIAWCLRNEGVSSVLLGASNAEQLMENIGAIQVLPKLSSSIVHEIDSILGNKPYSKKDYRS
Structure (SMILES),cell count [1],inhibition [1],inhibition of aggregation [2],nuclei count [2],inhibition [3],nuclei count [3],fluorescence slope [4],NADPH fluorescence slope [5],fluorescence slope [6],inhibition [7],inhibition [8]
Cc1ccc(S(=O)(=O)N(C)Cc2cc3ccccc3[nH]c2=O)cc1,544,-5% (inactive),12.8% (inactive),99.8%,29.4% (inactive),104%,-0.52 (inactive),-0.000101 (inactive),0.00517 (inactive),8.78% (inactive),70.5% (active)
CCOC(=O)CSc1nc2ccccc2c(=O)n1CCN1CCOCC1,513,-3.4% (inactive),-7.1% (inactive),96.3%,4.2% (inactive),109%,-0.474 (inactive),-1.3e-06 (inactive),0.00551 (inactive),-2.06% (inactive),17.7% (inactive)
CS(=O)(=O)Nc1ccc(C(=O)NCc2ccc3c(c2)OCO3)cc1,409,-5.7% (inactive),16.6% (inactive),66.5%,-42.6% (inactive),108%,-0.472 (inactive),-1.7e-05 (inactive),0.00561 (inactive),9.26% (inactive),4.21% (inactive)
CCOc1ccccc1NC(=O)C1CCCN(C(=O)NCc2ccccc2)C1 (stereo unspecified),684,-7.7% (inactive),-15.4% (inactive),114%,-96.5% (inactive),106%,-0.448 (inactive),8e-05 (inactive),0.00645 (inactive),5.61% (inactive),-20.5% (inactive)
Cc1cc(-c2ccccc2)nc2cc(C(N)=O)nn12,331,-5.5% (inactive),14.7% (inactive),86.6%,-129% (inactive),116%,-0.424 (inactive),-2.5e-05 (inactive),0.0052 (inactive),15.9% (inactive),13.7% (inactive)
COCc1[nH]nc2c1C(C1C=CCCC1)C(C#N)=C(N)O2 (stereo unspecified),463,5.7% (inactive),-1.8% (inactive),110%,-76.2% (inactive),120%,-0.464 (inactive),-6.2e-05 (inactive),0.00521 (inactive),16.7% (inactive),31.6% (inactive)
O=C1c2ccccc2C(=O)N1OCc1ccccc1,457,-6% (inactive),13.7% (inactive),80.1%,-71.8% (inactive),126%,-0.608 (inactive),-3.7e-05 (inactive),0.00373 (inactive),16.6% (inactive),21.5% (inactive)
CSc1n[nH]c(NCc2ccccc2)n1,278,0.2% (inactive),10.1% (inactive),70.6%,-70.1% (inactive),119%,-0.482 (inactive),-1.9e-05 (inactive),0.00548 (inactive),6.09% (inactive),-2.54% (inactive)
O=C(CC1CCCCC1)NCc1ccccn1,595,4.1% (inactive),11.3% (inactive),94.6%,-42.2% (inactive),116%,-0.462 (inactive),-5.1e-05 (inactive),0.00493 (inactive),11.5% (inactive),12.6% (inactive)
COC(=O)c1sccc1NC(=O)c1ccncc1,467,5.7% (inactive),7.5% (inactive),103%,-36.5% (inactive),122%,-0.49 (inactive),-3.8e-05 (inactive),0.00518 (inactive),12% (inactive),-9.7% (inactive)
CN1CCN(CC(=O)Nc2ccc(Cl)cc2Cl)CC1,445,-3.5% (inactive),0% (inactive),103%,66.8% (inactive),78.8%,-0.619 (inactive),7.6e-06 (inactive),0.00642 (inactive),11% (inactive),14.7% (inactive)
CC(Oc1ccc2oc(-c3ccccc3)c(C(=O)O)c2c1)C(=O)O (stereo unspecified),371,10.6% (inactive),9% (inactive),104%,27.6% (inactive),89.9%,-0.158 (inactive),-5.4e-05 (inactive),0.00531 (inactive),7.55% (inactive),16.2% (inactive)
Cc1cc(NC(=O)CSc2ccc3nnc(-c4cccc(F)c4)n3n2)no1,619,-13.6% (inactive),10.1% (inactive),125%,-55.4% (inactive),107%,-0.266 (inactive),1e-08 (inactive),0.00544 (inactive),-1.23% (inactive),-7.4% (inactive)
O=c1c2c(nc3nc(COc4ccccc4)[nH]n13)CCC2,305,5.6% (inactive),19.9% (inactive),100%,-89.8% (inactive),102%,-0.539 (inactive),-9.7e-06 (inactive),0.00436 (inactive),15.2% (inactive),18% (inactive)
COC(=O)c1ccccc1NC(=O)Nc1cc(C)cc(C)n1,205,0.9% (inactive),-2.4% (inactive),71.9%,10.8% (inactive),140%,-0.504 (inactive),-2.5e-05 (inactive),0.00537 (inactive),6.32% (inactive),99% (active)
CCOC(=O)c1nn(-c2sc(C(=O)OC)c(C)c2C(=O)OC)cc1O,449,-6.2% (inactive),1% (inactive),94.5%,0.1% (inactive),108%,-0.518 (inactive),-3.7e-05 (inactive),0.00503 (inactive),20.5% (inactive),24.1% (inactive)
COc1ccc(CNc2nc3nc(C)cc(C)n3n2)cc1OC,646,-15.5% (inactive),39.5% (active),107%,-5.7% (inactive),115%,-0.422 (inactive),-0.000434 (inactive),0.00355 (inactive),13.3% (inactive),12.9% (inactive)
O=C(Nc1ccc2c(c1)OCO2)c1ccc(Br)c(S(=O)(=O)N2CCCC2)c1,660,-5.2% (inactive),-2% (inactive),103%,-99.5% (inactive),90.4%,-0.505 (inactive),-6.5e-05 (inactive),0.0042 (inactive),-20.9% (inactive),-15.4% (inactive)
CCCCOc1ccc(NC(=O)Cn2c(=O)ccc3c(C)cc(C)nc32)cc1,400,5.6% (inactive),11.8% (inactive),88.5%,-342% (inactive),149%,-0.565 (inactive),8.6e-06 (inactive),0.0062 (inactive),15.2% (inactive),20.7% (inactive)
[O-][n+]1onc2c1CCc1nnc(-c3ccccc3)cc1-2,320,-0.8% (inactive),7.5% (inactive),102%,-7.3% (inactive),123%,-0.598 (inactive),2.3e-05 (inactive),0.00387 (inactive),-0.775% (inactive),-6.53% (inactive)
FC(F)(F)c1cc(-c2ccco2)nc(-n2nnc3ccccc32)n1,529,-6.9% (inactive),-8.6% (inactive),109%,-12% (inactive),101%,-0.562 (inactive),1.3e-05 (inactive),0.00724 (inactive),15.2% (inactive),22.4% (inactive)
CCOc1ccccc1Nc1ncnc2ccccc12,394,9.3% (inactive),8% (inactive),93.2%,-40.8% (inactive),120%,-0.548 (inactive),-1.6e-05 (inactive),0.00457 (inactive),5.79% (inactive),-12% (inactive)
c1ccc(OCCOc2ncnc3sccc23)cc1,395,-22% (inactive),-0.7% (inactive),106%,-62.1% (inactive),125%,-0.583 (inactive),-5e-05 (inactive),0.00602 (inactive),-2.1% (inactive),-65.8% (inactive)
COCCn1c(SCC(=O)Nc2nnc(C)s2)nnc1-c1ccncc1,564,-7.5% (inactive),7.7% (inactive),99.2%,-32.1% (inactive),115%,-0.172 (inactive),-1.8e-05 (inactive),0.00934 (inactive),18.4% (inactive),-2.25% (inactive)
O=C(O)c1cc2c([nH]c1=O)CCCC2,661,-18.4% (inactive),24.5% (inactive),96.3%,-0.2% (inactive),100%,-0.585 (inactive),2.3e-05 (inactive),0.00466 (inactive),13.7% (inactive),24.4% (inactive)
Cc1ccc(C(C)C)c(OCc2nnc(SCC(=O)Nc3ncc(C)s3)n2C)c1,663,0.5% (inactive),-35.5% (inactive),108%,-36.3% (inactive),108%,-0.545 (inactive),-3.2e-05 (inactive),0.00564 (inactive),9.43% (inactive),12.4% (inactive)
